According to ChEMBL document CHEMBL1671701, “Discovery of potent small-molecule inhibitors of multidrug-resistant Plasmodium falciparum using a novel miniaturized high-throughput luciferase-based assay” (Antimicrob Agents Chemother, 2010):
Structures can show the parent of a compound that is named as a salt.

test system: HepG2; assay: Cytotoxicity activity against human HepG2 cells after 24 hrs; assay type: cell-based; details: HepG2, 24 h

Row | Structure (SMILES) | IC50 [nM]
1 | CCNC(=O)N1CCN(CCCC(c2ccc(F)cc2)c2ccc(F)cc2)CC1 [AMPEROZIDE] | 95000
2 | COc1cccc2c1C(=O)c1c(O)c3c(c(O)c1C2=O)C[C@@](O)(C(=O)CO)C[C@@H]3O[C@H]1C[C@H](N)[C@H](O)[C@H](C)O1 [DOXORUBICIN] | 69000
3 | c1cc(CN2CCCCC2)cc(OCCCNc2nc3ccccc3s2)c1 [ZOLANTIDINE] | 76000

test system: not listed separately; assay: Cytotoxicity activity against human HAEC cells after 24 hrs; assay type: cell-based; details: not given

Row | Structure (SMILES) | IC50 [nM]
4 | CCNC(=O)N1CCN(CCCC(c2ccc(F)cc2)c2ccc(F)cc2)CC1 [AMPEROZIDE] | 83000
5 | COc1cccc2c1C(=O)c1c(O)c3c(c(O)c1C2=O)C[C@@](O)(C(=O)CO)C[C@@H]3O[C@H]1C[C@H](N)[C@H](O)[C@H](C)O1 [DOXORUBICIN] | 13000
6 | c1cc(CN2CCCCC2)cc(OCCCNc2nc3ccccc3s2)c1 [ZOLANTIDINE] | 75000

test system: Plasmodium falciparum; assay: Antiplasmodial activity against multidrug-resistant Plasmodium falciparum TM90C2B by SYBR Green 1-based fluorescence assay; assay type: functional, organism-based; details: not given
In short: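 Resistant TM90C2B parasites are treated over a dose range and growth is read as SYBR green I fluorescence. IC50 comes from a fit of the log dose-response relationship, as the mean of at least three separate experiments.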

Row | Structure (SMILES) | IC50 [nM]
7 | CC(=O)N(C1=C(N(C)C)C(=O)c2ccccc2C1=O)c1ccc(F)c(F)c1 | 110
8 | CC(=O)N(C1=C(N(C)C)C(=O)c2ccccc2C1=O)c1cccc(Br)c1 | 94
9 | CC(=O)N(C1=C(N2CCOCC2)C(=O)c2ccccc2C1=O)c1cccc(Cl)c1 | 510
10 | CC(=O)N(C1=C(N2CCOCC2)C(=O)c2ccccc2C1=O)c1ccccc1 | 530
11 | CC(=O)N(C1=C(N(C)C)C(=O)c2ccccc2C1=O)c1cccc(F)c1 | 74
12 | O=C1C(O)=C([C@H]2CC[C@H](c3ccc(Cl)cc3)CC2)C(=O)c2ccccc21 [ATOVAQUONE] | 12000

test system: Plasmodium falciparum; assay: Antiplasmodial activity against Plasmodium falciparum 3D7 infected in RBCs by firefly luciferase reporter gene assay; assay type: functional, organism-based; details: not given
In short: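 Sorbitol-synchronised 3D7 expressing firefly luciferase from the HRPII promoter, at 1% late-ring parasitemia and 3% hematocrit in RPMI/albumax II medium. Sixteen 2-fold dilutions from 17 μM to 0.5 nM, 48 h at 37°C under 5% O2/5% CO2/N2. Bright-Glo luminescence is normalised to untreated infected and uninfected-RBC wells. IC50 by four-parameter logistic fit.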

Row | Structure (SMILES) | IC50 [nM]
13 | CCNC(=O)N1CCN(CCCC(c2ccc(F)cc2)c2ccc(F)cc2)CC1 [AMPEROZIDE HYDROCHLORIDE] | 35
14 | CCNC(=O)N1CCN(CCCC(c2ccc(F)cc2)c2ccc(F)cc2)CC1 [AMPEROZIDE DIHYDROCHLORIDE] | 443

same assay, conditions: Plasmodium falciparum, 3D7

Row | Structure (SMILES) | IC50 [nM]
15 | CC(=O)N(C1=C(N(C)C)C(=O)c2ccccc2C1=O)c1ccc(F)c(F)c1 | 25
16 | CC(C)C[C@@H]1NC(=O)[C@H](CCCN)NC(=O)[C@H](C(C)C)NC(=O)[C@H](Cc2ccc(O)cc2)N[C@@H](CCC(=O)O)C(=O)N[C@@H](CC(N)=O)C(=O)[C@@H](Cc2ccccc2)NC(=O)[C@H](Cc2ccccc2)NC(=O)[C@@H]2CCCN2C(=O)[C@@H](Cc2ccccc2)NC1=O [TYROTHRICIN] | 0.05
17 | CCN(c1nc(N)c(C(=O)NC(=N)N)nc1Cl)C(C)C [5-(N-ETHYL-N-ISOPROPYL)AMILORIDE] | 825
18 | N/C(=N\C(=O)c1nc(Cl)c(N)nc1N)NCc1ccccc1 [BENZAMIL HYDROCHLORIDE] | 217
19 | Oc1c(Cl)cccc1C1=NN=C(c2ccc(Cl)cc2)C1 | 15000
20 | CC(=O)N(C1=C(N2CCCCC2)C(=O)c2ccccc2C1=O)C1CCCCC1 | 5400
21 | CC1CCCN(c2cc(Cl)cc(Cl)c2O)C1 (centres undefined) | 110
22 | CCCCOc1ccc(CC(=O)NO)cc1 [BUFEXAMAC] | 2770
23 | N=C(N)c1ccc(OCCCCCOc2ccc(C(=N)N)cc2)cc1 | 42
24 | O=c1ccc2ccccc2[nH]1 [OXYQUINOLINE HEMISULFATE] | 1140
25 | CCCN1CCC(NC(c2ccccc2)c2ccc(Cl)cc2)CC1 (centres undefined) | 1100
26 | CN(CCc1ccccc1)c1cc(Br)cc(Br)c1O | 36
27 | CCN(CC)CCCC(c1ccc(F)cc1)c1ccc(F)cc1 | 5700
28 | N#Cc1ccc2c(c1)N(CCCN1CCC(O)CC1)c1ccccc1S2 [PERICIAZINE] | 6560
29 | CCCc1nc2c(C)cc(-c3nc4ccccc4n3C)cc2n1Cc1ccc(-c2ccccc2C(=O)O)cc1 [TELMISARTAN] | 1610
30 | Fc1ccc(C(CCCN2CCOCC2)c2ccc(F)cc2)cc1 | 18000
31 | Clc1cccc(CNC2CCN(Cc3ccccc3)CC2)c1 | 1100
32 | N#CN/C(=N\CCNC(=O)c1ccc(N)cc1)NCCCOc1cccc(CN2CCCCC2)c1 [AMINOPOTENTIDINE] | 14700
33 | CCN(CC)CCCC(C)Nc1c2ccc(Cl)cc2nc2ccc(OC)cc12 (centres undefined) [QUINACRINE DIHYDROCHLORIDE] | 1
34 | O[Si](CCCN1CCCCC1)(c1ccc(F)cc1)C1CCCCC1 (centres undefined) | 4
35 | CCCCN(C)c1cc(Br)cc(Br)c1O | 270
36 | CCCN(CC1CC1)c1cc(Cl)cc(Cl)c1O | 330
37 | NC(N)=Nc1nc(CSCC/C(N)=N/S(N)(=O)=O)cs1 [FAMOTIDINE] | > 22800
38 | C=C[C@H]1CN2CC[C@H]1C[C@@H]2[C@@H](O)c1ccnc2ccc(OC)cc12 [QUINIDINE SULFATE] | 56
39 | C=C[C@H]1CN2CC[C@H]1C[C@@H]2[C@@H](O)c1ccnc2ccccc12 [CINCHONINE] | 5
40 | Fc1ccc(C(CCCN2CCNCC2)c2ccc(F)cc2)cc1 | 4500
41 | CN1CCN(CCCC(c2ccc(F)cc2)c2ccc(F)cc2)CC1 | 12000

Row | Structure (SMILES) | IC50 [nM]
42 | C/N=C(/NC#N)NCCSCc1csc(NC(=N)N)n1 [TIOTIDINE] | > 22800
43 | CCCN1CCC(NCC(c2ccccc2)c2ccccc2)CC1 | 490
44 | CC(C)CN(C)c1nc(N)c(C(=O)N=C(N)N)nc1Cl [5-(N-METHYL-N-ISOBUTYL)AMILORIDE] | 549
45 | COc1ccc(CCN2CCC(Nc3nc4ccccc4n3Cc3ccc(F)cc3)CC2)cc1 [ASTEMIZOLE] | 254
46 | CNC(=C[N+](=O)[O-])NCCSCc1ccc(CN(C)C)o1 [RANITIDINE HYDROCHLORIDE] | > 22800
47 | CC[C@]1(O)C[C@@H]2CN(CCc3c([nH]c4ccccc34)[C@@](C(=O)OC)(c3cc4c(cc3OC)N(C)[C@H]3[C@@](O)(C(=O)OC)[C@H](OC(C)=O)[C@]5(CC)C=CCN6CC[C@]43[C@@H]65)C2)C1 [VINBLASTINE] | 2
48 | CN(C)c1nc(N)c(C(=O)NC(=N)N)nc1Cl [5-(N,N-DIMETHYL)AMILORIDE HYDROCHLORIDE] | 1100
49 | Cc1ccnc(NS(=O)(=O)c2ccc(N)cc2)n1 [SULFAMERAZINE] | 6
50 | Fc1ccc(C(CCCN2CCCCC2)c2ccc(F)cc2)cc1 | 6000
51 | Oc1c(Cl)cccc1N1CCCCCCC1 | 180
52 | N/C(=N\C(=O)c1nc(Cl)c(N)nc1N)NCc1ccc(Cl)c(Cl)c1 [3',4' DICHLOROBENZAMIL] | 143
53 | CC(=O)N(C1=C(N2CCCCC2)C(=O)c2ccccc2C1=O)c1cccc(Cl)c1 | 4300
54 | O=S(=O)(c1ccccc1)N1CCN(CCCC(c2ccc(F)cc2)c2ccc(F)cc2)CC1 | 3000
55 | CC(=O)N(C1=C(N(C)C)C(=O)c2ccccc2C1=O)c1cccc(Br)c1 | 32
56 | CC1CCCN(c2cccc(Br)c2O)C1 (centres undefined) | 130
57 | CC[C@H]1CN2CCc3cc(OC)c(OC)cc3[C@@H]2C[C@@H]1C[C@H]1NCCc2cc(OC)c(OC)cc21 [EMETINE DIHYDROCHLORIDE HYDRATE] | 1
58 | Clc1ccc(CNC2CCN(Cc3ccccc3)CC2)cc1 | 250
59 | CC(=O)N(C1=C(N2CCOCC2)C(=O)c2ccccc2C1=O)c1cccc(Cl)c1 | 790
60 | CCCCN(Cc1ccccc1)c1ccccc1O | 420
61 | Cc1cccc(C2=NN=C(c3ccc(Br)cc3)C2)c1O | 4700
62 | CC[C@]1(O)C[C@H]2CN(CCc3c([nH]c4ccccc34)[C@@](C(=O)OC)(c3cc4c(cc3OC)N(C=O)[C@H]3[C@@](O)(C(=O)OC)[C@H](OC(C)=O)[C@]5(CC)C=CCN6CC[C@]43[C@@H]65)C2)C1 [VINCRISTINE] | 1
63 | O=C(Nc1ccccc1)N1CCN(CCCC(c2ccc(F)cc2)c2ccc(F)cc2)CC1 | 7300
64 | Clc1ccc(C(OCCN2CCCCC2)c2ccccc2)cc1 (centres undefined) [CLOPERASTINE HYDROCLORIDE] | 4880
65 | Oc1c(Br)cccc1N1CCCCCCC1 | 430
66 | CCCCCC[C@H]1C(=O)O[C@H](C)[C@H](NC(=O)c2cccc(NC=O)c2O)C(=O)O[C@@H](C)[C@@H]1OC(=O)CC(C)C [ANTIMYCIN A] | 2190
67 | CCCN(CC1CC1)c1cc(OC)cc(Br)c1O | 290
68 | CC(=O)N(C1=C(N2CCOCC2)C(=O)c2ccccc2C1=O)c1ccccc1 | 780

Row | Structure (SMILES) | IC50 [nM]
69 | C=CC[N+](C)(C)c1ccc(CCC(=O)CCc2ccc([N+](C)(C)CC=C)cc2)cc1 | 107
70 | NC(=O)CCCCn1ccc(/N=C(\N)NCC(F)(F)F)n1 | 18000
71 | CN/C(=N\CCSCc1nc[nH]c1C)NC#N [CIMETIDINE] | > 22800
72 | COc1ccc(O)c(N2CCCCC2)c1 | 790
73 | c1cc(CN2CCCCC2)cc(OCCCNc2nc3ccccc3s2)c1 [ZOLANTIDINE DIMALATE] | > 22800
74 | CCC(=O)O[C@]1(C(=O)CCl)[C@@H](C)C[C@H]2[C@@H]3CCC4=CC(=O)C=C[C@]4(C)[C@@]3(F)[C@@H](O)C[C@@]21C [CLOBETASOL PROPIONATE] | 797
75 | CCCN(CCC)[C@H]1CCc2c(F)ccc(O)c2C1 | 5
76 | CC(=O)N(C1=C(N(C)C)C(=O)c2ccccc2C1=O)c1cccc(F)c1 | 11
77 | CCN(CC)CCNc1ccc(CO)c2sc3ccccc3c(=O)c12 [HYCANTHONE] | 3020
78 | C[C@@H]1C[C@H]2[C@@H]3CCC4=CC(=O)C=C[C@]4(C)[C@@]3(Cl)[C@@H](O)C[C@]2(C)[C@@]1(OC(=O)c1ccco1)C(=O)CCl [MOMETASONE FUROATE] | 1510
79 | C=C[C@H]1CN2CC[C@H]1C[C@H]2[C@H](O)c1ccnc2ccc(OC)cc12 [QUININE SULFATE] | 280
80 | O=C1CCN(CCCC(c2ccc(F)cc2)c2ccc(F)cc2)CC1 | 5400
81 | Oc1c(Cl)cccc1C1=NN=C(c2ccc(F)cc2)C1 | 1500
82 | C[C@H]1[C@H](OC(=O)CCC(=O)O)O[C@@H]2O[C@@]3(C)CC[C@H]4[C@H](C)CC[C@@H]1[C@@]24OO3 [ARTESUNATE] | 3.3
83 | COc1ccc(CNC2CCN(Cc3ccccc3)CC2)cc1 | 1300
84 | Cc1ccc(CS(=O)(=O)N2CCN(CCCC(c3ccc(F)cc3)c3ccc(F)cc3)CC2)cc1 | 800
85 | NCCc1c[nH]cn1 [HISTAMINE] | 660
86 | Oc1ccccc1N1CCCC2CCCCC21 (centres undefined) | 410
87 | c1ccc(CCN2CCC(NC3CCCCC3)CC2)cc1 | 890
88 | CNC(=C[N+](=O)[O-])NCCSCc1csc(CN(C)C)n1 [NIZATIDINE] | > 22800
89 | CCCN(CC1CC1)c1cc(Br)cc(Br)c1O | 710
90 | Fc1ccc(C(CCCN2CCCC2)c2ccc(F)cc2)cc1 | 12000
91 | O=C1C(O)=C([C@H]2CC[C@H](c3ccc(Cl)cc3)CC2)C(=O)c2ccccc21 [ATOVAQUONE] | 0.41
92 | CN1CCc2cccc3c2[C@H]1Cc1ccc(O)c(O)c1-3 [APOMORPHINE HYDROCHLORIDE] | 373
93 | CN(Cc1ccccc1)c1cc(Br)cc(Br)c1O | 680

test system: Plasmodium falciparum; assay: Antiplasmodial activity against Plasmodium falciparum 3D7 by SYBR Green 1-based fluorescence assay; assay type: functional, organism-based; details: not given

Row | Structure (SMILES) | IC50 [nM]
94 | CC(=O)N(C1=C(N(C)C)C(=O)c2ccccc2C1=O)c1ccc(F)c(F)c1 | 170
95 | CC(=O)N(C1=C(N(C)C)C(=O)c2ccccc2C1=O)c1cccc(Br)c1 | 130
96 | CC(=O)N(C1=C(N2CCOCC2)C(=O)c2ccccc2C1=O)c1cccc(Cl)c1 | 1800
97 | CC(=O)N(C1=C(N2CCOCC2)C(=O)c2ccccc2C1=O)c1ccccc1 | 1600
98 | CC(=O)N(C1=C(N(C)C)C(=O)c2ccccc2C1=O)c1cccc(F)c1 | 110
99 | O=C1C(O)=C([C@H]2CC[C@H](c3ccc(Cl)cc3)CC2)C(=O)c2ccccc21 [ATOVAQUONE] | 0.8
